Laboratory results from paper PMC11066580 (Inorganic chemistry, 2024).

How the values were obtained:
[1] = biological target: CTSB (Mus musculus, UniProt P10605); assay: Cathepsin activity in lysates of treated 4T1 cells, substrate Z-Arg-Arg-AMC; type: cell-based, murine; conditions: 1 μM, 4 h, then 1 h, relative to vehicle control
In short: (§1)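 4T1 cells were given vehicle, 1 μM test compound, or 1 μM E64d (permeable positive control) for 4 h. Medium was then replaced, and cells received green light (520–525 nm) for 10 min or were kept dark, then incubated 1 h. Substrate 100 μM final; AMC fluorescence (ex 360/em 430 nm) read every 30 s for 5 min at 37 °C; % activity vs vehicle.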

[2] = test system: cysteine cathepsins; assay: Cathepsin activity in lysates of treated 4T1 cells, substrate Z-Phe-Arg-AMC; type: cell-based, murine; conditions: 1 μM, 4 h, then 1 h, relative to vehicle control
In short: as §1

[3] = Preliminary phototoxicity screen with green light; type: cell-based; conditions: green light (520–525 nm); data not shown

Chain of CTSB (P10605 80-339): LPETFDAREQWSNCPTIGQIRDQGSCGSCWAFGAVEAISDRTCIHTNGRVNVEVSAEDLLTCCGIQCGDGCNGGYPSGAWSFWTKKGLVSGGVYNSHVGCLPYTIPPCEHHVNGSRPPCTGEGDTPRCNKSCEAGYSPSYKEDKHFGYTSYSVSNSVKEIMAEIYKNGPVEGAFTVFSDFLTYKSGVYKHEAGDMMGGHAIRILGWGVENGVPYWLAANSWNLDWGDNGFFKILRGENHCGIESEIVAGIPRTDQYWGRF

CCOC(=O)[C@H]1O[C@@H]1C(=O)N[C@@H](CC(C)C)C(=O)NCCC(C)C [Compound E64d]
Percent activity of cysteine cathepsins, substrate Z-Arg-Arg-AMC, Dark ([1]; dark): <5% | Percent activity of cysteine cathepsins, substrate Z-Arg-Arg-AMC, Light ([1]; green light 10 min): <5% | Percent activity of cysteine cathepsins, substrate Z-Phe-Arg-AMC, Dark ([2]; dark): 18 ± 4% | Percent activity of cysteine cathepsins, substrate Z-Phe-Arg-AMC, Light ([2]; green light 10 min): 21 ± 4%

[Ru(dppn)(dqpy)-(py)](PF6)2
phototoxicity in preliminary screen [3]: showed phototoxicity
